Activity calls are given as the source filed them. The calls are words filed in the database; no cut-off is given here. *1 amine or outer side, *2 acyl side, *3 side chain or, on linkers, in order; H or OH if unused. Where a SMILES comes first, the peptide text is derived from it. Bridges are numbered along the chain shown (N, C = ends). [ ]: non-standard residue; d: D form. The star is where a group is joined. hTyr(3S-OH,4S-OH,3'-OSO3H) = N[C@H](C(=O)O)[C@H](O)[C@@H](O)c1ccc(O)c(OS(=O)(=O)O)c1; pTerphenylCO(4''-OnC5H11) = CCCCCOc1ccc(-c2ccc(-c3ccc(C(=O)*)cc3)cc2)cc1; Orn(4R-OH,5R-OH) = O=C([C@H](C[C@@H](O)[C@@H](O)N[*:3])N[*:1])[*:2]; hTyr(3S-OH,4S-OH) = N[C@H](C(=O)O)[C@H](O)[C@@H](O)c1ccc(O)cc1; Pro(3S-OH,4S-Me) = C[C@H]1CN[C@H](C(=O)O)[C@H]1O; X1 = CCCCCOc1ccc(-c2cc(-c3ccc(C(=O)*)cc3)no2)cc1; Gln(3R-OH) = NC(=O)C[C@@H](O)[C@H](N)C(=O)O; Hyp = O=C(O)[C@@H]1C[C@@H](O)CN1
Assays:
Aspergillus fumigatus [1] = assay: Antifungal activity against Aspergillus fumigatus Af293 assessed as abnormal hyphal growth by CLSI method; format: functional; conditions: read-out: MEC
How it was run: (§1)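 MEC by CLSI broth microdilution in RPMI 1640. Conidia were incubated with or without drug for 48 h at 37°C, in triplicate.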

Aspergillus fumigatus [2] = assay: Antifungal activity against cnaA deficient Aspergillus fumigatus Af293 assessed as abnormal hyphal growth by CLSI method; format: functional; conditions: read-out: MEC; how it was run: as §1
Aspergillus fumigatus [3] = assay: Antifungal activity against Aspergillus fumigatus Af293 expressing cnaA gene assessed as abnormal hyphal growth by CLSI method; format: functional; conditions: read-out: MEC; how it was run: as §1
Aspergillus fumigatus [4] = assay: Antifungal activity against crzA deficient Aspergillus fumigatus Af293 assessed as abnormal hyphal growth by CLSI method; format: functional; conditions: read-out: MEC; how it was run: as §1
Aspergillus fumigatus [5] = assay: Antifungal activity against Aspergillus fumigatus Af293 expressing crzA gene assessed as abnormal hyphal growth by CLSI method; format: functional; conditions: read-out: MEC; how it was run: as §1
Aspergillus fumigatus [6] = assay: Antifungal activity against Aspergillus fumigatus H237 assessed as abnormal hyphal growth by CLSI method; format: functional; conditions: read-out: MEC; how it was run: as §1
Aspergillus fumigatus [7] = assay: Antifungal activity against rasA deficient Aspergillus fumigatus H237 assessed as abnormal hyphal growth by CLSI method; format: functional; conditions: read-out: MEC; how it was run: as §1
Aspergillus fumigatus [8] = assay: Antifungal activity against Aspergillus fumigatus H237 expressing rasA gene assessed as abnormal hyphal growth by CLSI method; format: functional; conditions: read-out: MEC; how it was run: as §1
Aspergillus fumigatus [9] = assay: Antifungal activity against Aspergillus fumigatus H237 expressing dominant-active rasA gene assessed as abnormal hyphal growth by CLSI method; format: functional; conditions: read-out: MEC; how it was run: as §1
Aspergillus fumigatus [10] = assay: Antifungal activity against cnaA deficient Aspergillus fumigatus Af293 assessed as inhibition of hyphal growth at germling stage at 1 ug/ml by CLSI method; format: functional, organism-based
How it was run: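 Conidia were grown as for CLSI susceptibility testing in RPMI 1640 with or without echinocandin (1 μg/ml) for 48 h at 37°C. Hyphal morphology was then examined by bright-field microscopy.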

Aspergillus fumigatus [11] = assay: Antifungal activity against rasA deficient Aspergillus fumigatus H237 assessed as decrease in 1, 3-beta-D-glucan cell wall content at 1 ug/ml by aniline blue assay; format: functional, organism-based
How it was run: (§2)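 10⁶ conidia/ml were grown in RPMI 1640 with or without drug for 48 h at 37°C, 250 rpm. Hyphae were washed in 0.1 M NaOH and lyophilized. 5 mg was taken into 1 M NaOH, sonicated and heated at 52°C for 30 min. Aniline blue mix (pH 9.5) was added for 30 min at 52°C. Fluorescence was read at ex 405/em 460 nm against a curdlan standard curve. Results are % change in RFU/mg versus untreated wild type, from five independent experiments.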

Aspergillus fumigatus [12] = assay: Antifungal activity against cnaA deficient Aspergillus fumigatus Af293 assessed as decrease in 1, 3-beta-D-glucan cell wall content at 1 ug/ml by aniline blue assay; format: functional, organism-based; how it was run: as §2
Aspergillus fumigatus [13] = assay: Antifungal activity against crzA deficient Aspergillus fumigatus Af293 assessed as decrease in 1, 3-beta-D-glucan cell wall content at 1 ug/ml by aniline blue assay; format: functional, organism-based; how it was run: as §2
Aspergillus fumigatus [14] = assay: Antifungal activity against Aspergillus fumigatus Af293 assessed as decrease in 1, 3-beta-D-glucan cell wall content at 1 ug/ml after 48 hrs by aniline blue assay; format: functional, organism-based; how it was run: as §2
Aspergillus fumigatus [15] = assay: Antifungal activity against Aspergillus fumigatus H237 assessed as decrease in 1, 3-beta-D-glucan cell wall content at 1 ug/ml after 48 hrs by aniline blue assay; format: functional, organism-based; how it was run: as §2
Aspergillus fumigatus [16] = assay: Antifungal activity against Aspergillus fumigatus H237 expressing dominant-active rasA assessed as decrease in 1, 3-beta-D-glucan cell wall content at 1 ug/ml after 48 hrs by aniline blue assay; format: functional, organism-based; how it was run: as §2
Candida albicans = assay: Antifungal activity against Candida albicans SC5314 assessed as decrease in chitin cell wall content at 4 ug/ml after 48 hrs; format: functional, organism-based
Aspergillus fumigatus [17] = assay: Antifungal activity against cnaA deficient Aspergillus fumigatus Af293 assessed as increase in chitin cell wall content at 1 to 16 ug/ml after 48 hrs; format: functional, organism-based
How it was run: (§3)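 Nikkomycin Z dose series from 0 to 16 μg/ml, added to cultures of 10⁶ conidia/ml in RPMI 1640 for 48 h at 37°C, 250 rpm. Chitin was assayed on 5 mg of lyophilized mycelium by KOH hydrolysis at 130°C, then MBTH colorimetry at A650 against a glucosamine standard. Output is glucosamine equivalents (μg/ml), from biological triplicate.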

Aspergillus fumigatus [18] = assay: Antifungal activity against crzA deficient Aspergillus fumigatus Af293 assessed as increase in chitin cell wall content at 1 to 16 ug/ml after 48 hrs; format: functional, organism-based; how it was run: as §3
Aspergillus fumigatus [19] = assay: Antifungal activity against rasA deficient Aspergillus fumigatus H237 assessed as increase in chitin cell wall content at 1 to 16 ug/ml after 48 hrs; format: functional, organism-based; how it was run: as §3
Aspergillus fumigatus [20] = assay: Antifungal activity against Aspergillus fumigatus H237 expressing dominant-active rasA assessed as increase in chitin cell wall content at 1 to 16 ug/ml after 48 hrs; format: functional, organism-based; how it was run: as §3
Aspergillus fumigatus [21] = assay: Antifungal activity against cnaA deficient Aspergillus fumigatus Af293 assessed as increase in chitin cell wall content at 16 ug/ml after 48 hrs; format: functional, organism-based; how it was run: as §3
Aspergillus fumigatus [22] = assay: Antifungal activity against crzA deficient Aspergillus fumigatus Af293 assessed as increase in chitin cell wall content at 16 ug/ml after 48 hrs; format: functional, organism-based; how it was run: as §3
Aspergillus fumigatus [23] = assay: Antifungal activity against rasA deficient Aspergillus fumigatus H237 assessed as increase in chitin cell wall content at 16 ug/ml after 48 hrs; format: functional, organism-based; how it was run: as §3
Aspergillus fumigatus [24] = assay: Antifungal activity against Aspergillus fumigatus H237 expressing dominant-active rasA assessed as increase in chitin cell wall content at 16 ug/ml after 48 hrs; format: functional, organism-based; how it was run: as §3
Aspergillus fumigatus [25] = assay: Antifungal activity against Aspergillus fumigatus H237 assessed as FICI in combination with caspofungin
Aspergillus fumigatus [26] = assay: Antifungal activity against Aspergillus fumigatus Af293 assessed as FICI in combination with caspofungin
Aspergillus fumigatus [27] = assay: Antifungal activity against rasA deficient Aspergillus fumigatus H237 assessed as FICI in combination with caspofungin
Aspergillus fumigatus [28] = assay: Antifungal activity against cnaA deficient Aspergillus fumigatus Af293 assessed as FICI in combination with caspofungin
Aspergillus fumigatus [29] = assay: Antifungal activity against crzA deficient Aspergillus fumigatus Af293 assessed as FICI in combination with caspofungin
Aspergillus fumigatus [30] = assay: Antifungal activity against Aspergillus fumigatus H237 expressing rasA gene assessed as FICI in combination with caspofungin
Aspergillus fumigatus [31] = assay: Antifungal activity against Aspergillus fumigatus Af293 expressing cnaA gene assessed as FICI in combination with caspofungin
Aspergillus fumigatus [32] = assay: Antifungal activity against Aspergillus fumigatus Af293 expressing crzA gene assessed as FICI in combination with caspofungin
Aspergillus fumigatus [33] = assay: Antifungal activity against Aspergillus fumigatus H237 expressing dominant-active rasA gene assessed as FICI in combination with caspofungin

CCCCCOc1ccc(-c2ccc(-c3ccc(C(=O)N[C@H]4C[C@@H](O)[C@@H](O)NC(=O)[C@@H]5[C@@H](O)[C@@H](C)CN5C(=O)[C@H]([C@@H](C)O)NC(=O)[C@H]([C@H](O)[C@@H](O)c5ccc(O)cc5)NC(=O)[C@@H]5C[C@@H](O)CN5C(=O)[C@H]([C@@H](C)O)NC4=O)cc3)cc2)cc1 [ANIDULAFUNGIN] ({pTerphenylCO(4''-OnC5H11)}-[Orn(4R-OH,5R-OH)]T[Hyp][hTyr(3S-OH,4S-OH)]T[Pro(3S-OH,4S-Me)]; lactam 1-C)
minimal effective concentration (Aspergillus fumigatus [1]): 0.0625 µg/mL | minimal effective concentration (Aspergillus fumigatus [2]): 0.0039 µg/mL | minimal effective concentration (Aspergillus fumigatus [3]): 0.0625 µg/mL | minimal effective concentration (Aspergillus fumigatus [4]): 0.0156 µg/mL | minimal effective concentration (Aspergillus fumigatus [5]): 0.125 µg/mL | minimal effective concentration (Aspergillus fumigatus [6]): 0.0625 µg/mL | minimal effective concentration (Aspergillus fumigatus [7]): 2 µg/mL | minimal effective concentration (Aspergillus fumigatus [8]): 0.125 µg/mL | minimal effective concentration (Aspergillus fumigatus [9]): 0.0156 µg/mL | Activity (Aspergillus fumigatus [10]): Active

CCCCCOc1ccc(-c2cc(-c3ccc(C(=O)N[C@H]4C[C@@H](O)[C@@H](O)NC(=O)[C@@H]5[C@@H](O)[C@@H](C)CN5C(=O)[C@H]([C@H](O)CC(N)=O)NC(=O)[C@H]([C@H](O)[C@@H](O)c5ccc(O)c(OS(=O)(=O)O)c5)NC(=O)[C@@H]5C[C@@H](O)CN5C(=O)[C@H]([C@@H](C)O)NC4=O)cc3)no2)cc1 [MICAFUNGIN] (X1-[Orn(4R-OH,5R-OH)]T[Hyp][hTyr(3S-OH,4S-OH,3'-OSO3H)][Gln(3R-OH)][Pro(3S-OH,4S-Me)]; lactam 1-C)
minimal effective concentration (Aspergillus fumigatus [1]): 0.125 µg/mL | minimal effective concentration (Aspergillus fumigatus [2]): 0.0039 µg/mL | minimal effective concentration (Aspergillus fumigatus [3]): 0.125 µg/mL | minimal effective concentration (Aspergillus fumigatus [4]): 0.0312 µg/mL | minimal effective concentration (Aspergillus fumigatus [5]): 0.0625 µg/mL | minimal effective concentration (Aspergillus fumigatus [6]): 0.125 µg/mL | minimal effective concentration (Aspergillus fumigatus [7]): > 4 µg/mL | minimal effective concentration (Aspergillus fumigatus [8]): 0.125 µg/mL | minimal effective concentration (Aspergillus fumigatus [9]): 0.0156 µg/mL | Activity (Aspergillus fumigatus [10]): Active

C=CC[C@@H]1/C=C(\C)C[C@H](C)C[C@H](OC)[C@H]2O[C@@](O)(C(=O)C(=O)N3CCCC[C@H]3C(=O)O[C@H](/C(C)=C/[C@@H]3CC[C@@H](O)[C@H](OC)C3)[C@H](C)[C@@H](O)CC1=O)[C@H](C)C[C@@H]2OC [TACROLIMUS ANHYDROUS]
minimal effective concentration (Aspergillus fumigatus [1]): 0.02 µg/mL | minimal effective concentration (Aspergillus fumigatus [2]): > 80 µg/mL | minimal effective concentration (Aspergillus fumigatus [3]): 0.02 µg/mL | minimal effective concentration (Aspergillus fumigatus [4]): 0.01 µg/mL | minimal effective concentration (Aspergillus fumigatus [5]): 0.02 µg/mL | minimal effective concentration (Aspergillus fumigatus [6]): 0.02 µg/mL | minimal effective concentration (Aspergillus fumigatus [7]): 0.001 µg/mL | minimal effective concentration (Aspergillus fumigatus [8]): 0.02 µg/mL | minimal effective concentration (Aspergillus fumigatus [9]): 0.01 µg/mL

C[C@@H]([C@H](N)C(=O)N[C@H](C(=O)O)[C@H]1O[C@@H](n2ccc(=O)[nH]c2=O)[C@H](O)[C@@H]1O)[C@H](O)c1ccc(O)cn1 [NIKKOMYCIN]
minimal effective concentration (Aspergillus fumigatus [1]): 2 µg/mL | minimal effective concentration (Aspergillus fumigatus [2]): 0.125 µg/mL | minimal effective concentration (Aspergillus fumigatus [3]): 2 µg/mL | minimal effective concentration (Aspergillus fumigatus [4]): 0.5 µg/mL | minimal effective concentration (Aspergillus fumigatus [5]): 4 µg/mL | minimal effective concentration (Aspergillus fumigatus [6]): 4 µg/mL | minimal effective concentration (Aspergillus fumigatus [7]): 0.5 µg/mL | minimal effective concentration (Aspergillus fumigatus [8]): 2 µg/mL | minimal effective concentration (Aspergillus fumigatus [9]): 4 µg/mL | Activity (Aspergillus fumigatus [11]): inactive | Activity (Aspergillus fumigatus [12]): inactive | Activity (Aspergillus fumigatus [13]): inactive | Activity (Aspergillus fumigatus [14]): Active | Activity (Aspergillus fumigatus [15]): Active | Activity (Aspergillus fumigatus [16]): inactive | Activity (Candida albicans): Active | Activity (Aspergillus fumigatus [17]): inactive | Activity (Aspergillus fumigatus [18]): inactive | Activity (Aspergillus fumigatus [19]): inactive | Activity (Aspergillus fumigatus [20]): inactive | Activity (Aspergillus fumigatus [21]): inactive | Activity (Aspergillus fumigatus [22]): inactive | Activity (Aspergillus fumigatus [23]): inactive | Activity (Aspergillus fumigatus [24]): inactive | fractional inhibitory concentration index (FICI) (Aspergillus fumigatus [25]): 0.16 | fractional inhibitory concentration index (FICI) (Aspergillus fumigatus [26]): 0.09 | fractional inhibitory concentration index (FICI) (Aspergillus fumigatus [27]): 0.03 | fractional inhibitory concentration index (FICI) (Aspergillus fumigatus [28]): 0.19 | fractional inhibitory concentration index (FICI) (Aspergillus fumigatus [29]): 0.13 | fractional inhibitory concentration index (FICI) (Aspergillus fumigatus [30]): 0.09 | fractional inhibitory concentration index (FICI) (Aspergillus fumigatus [31]): 0.09 | fractional inhibitory concentration index (FICI) (Aspergillus fumigatus [32]): 0.16 | fractional inhibitory concentration index (FICI) (Aspergillus fumigatus [33]): 0.5

Source: ChEMBL document CHEMBL1649120, “Differential effects of inhibiting chitin and 1,3-{beta}-D-glucan synthesis in ras and calcineurin mutants of Aspergillus fumigatus” (2009)
